Measured values taken from ChEMBL document CHEMBL1149665, “Synthesis and biological evaluation of cepharadiones A and B and related dioxoaporphines” (2007).
≈ marks a conversion by molar mass, not a printed value.

Assays:
Format in all cases: functional
KM-20L2 = test: Growth inhibition of human KM20L2 cells after 48 hrs by SRB assay; conditions: KM-20L2, 48 h
How it was run: (§1)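 Cells seeded in 5% fetal bovine serum/RPMI1640 and incubated 24 h before serial compound dilutions were added. After 48 h exposure, cells were fixed with trichloroacetic acid and stained with sulforhodamine B (NCI standard SRB protocol), and optical density was read. GI50, the concentration causing 50% reduction in net protein increase, was calculated from the optical density data; values reported in µg/mL.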

BXPC-3 = test: Growth inhibition of human BXPC3 cells after 48 hrs by SRB assay; conditions: BXPC-3, 48 h; how it was run: as §1
MCF7 = test: Growth inhibition of human MCF7 cells after 48 hrs by SRB assay; conditions: MCF7, 48 h; how it was run: as §1
NCI-H460 = test: Growth inhibition of human NCI-H460 cells after 48 hrs by SRB assay; conditions: NCI-H460, 48 h; how it was run: as §1
SF-268 = test: Growth inhibition of human SF268 cells after 48 hrs by SRB assay; conditions: SF-268, 48 h; how it was run: as §1
DU-145 = test: Growth inhibition of human DU145 cells after 48 hrs by SRB assay; conditions: DU-145, 48 h; how it was run: as §1

Row | Compound | GI50 (KM-20L2) | GI50 (BXPC-3) | GI50 (MCF7) | GI50 (NCI-H460) | GI50 (SF-268) | GI50 (DU-145)
1 | COc1ccc2c3c(cc4ccccc4c13)N(C)C(=O)C2=O | 0.82 µg/mL (≈ 2.81 µM) | 1.6 µg/mL (≈ 5.49 µM) | 0.66 µg/mL (≈ 2.27 µM) | 0.46 µg/mL (≈ 1.58 µM) | 0.42 µg/mL (≈ 1.44 µM) | 1.3 µg/mL (≈ 4.46 µM)
2 | CCOc1ccc2c3c(cc4ccccc4c13)N(C)C(=O)C2=O | > 10 µg/mL | > 10 µg/mL | > 10 µg/mL | > 10 µg/mL | > 10 µg/mL | > 10 µg/mL
3 | Cc1cc2c3c(cc4ccccc4c3c1C)N(C)C(=O)C2=O | 4.2 µg/mL (≈ 14.5 µM) | > 10 µg/mL | 8.4 µg/mL (≈ 29 µM) | 2.3 µg/mL (≈ 7.95 µM) | 0.7 µg/mL (≈ 2.42 µM) | > 10 µg/mL
4 | CN1C(=O)C(=O)c2cc3c(c4c2c1cc1ccccc14)OCO3 [CEPHARADIONE A] | 17.3 µg/mL (≈ 56.7 µM) | > 10 µg/mL | 6.3 µg/mL (≈ 20.6 µM) | 2.5 µg/mL (≈ 8.19 µM) | 2.9 µg/mL (≈ 9.5 µM) | 4.3 µg/mL (≈ 14.1 µM)
5 | COc1cc2c3c(cc4ccccc4c3c1OC)N(C)C(=O)C2=O [CEPHARADIONE B] | > 10 µg/mL | > 10 µg/mL | > 10 µg/mL | > 10 µg/mL | 22.8 µg/mL (≈ 71 µM) | 36.1 µg/mL (≈ 112 µM)
